Results as given in PubChem BioAssay AID588575 (Sanford-Burnham Center for Chemical Genomics, 2011).
Calls of active or inactive are those of the source.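 The calls were made as follows: active = IC50 at or below 20 µM; inactive = the rest.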

Target: Bcl-2-like protein 10 (Homo sapiens) (UniProt Q9HD36)
Experiment: Bcl-B inhibitors displacing Bim peptide, SAR follow-up, biochemical, fluorescence polarization, GST-Bcl-B, FITC-Bim (AID 588575)
Outline: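 Assay system: purified GST-Bcl-B fusion, E. coli-expressed, missing ~20-residue C-terminal transmembrane segment. Buffer or medium: HEPES-KOH pH 7.5 buffer with Tween-20 and TCEP. Dosing: 10 concentrations, 2-fold steps. Times: Protein–compound preincubation 20 min, 4 °C, probe binding 10 min, RT. Measured by: fluorescence polarization at 485/530 nm. Evaluation: IC50 from sigmoidal dose-response curve fit.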

Sequence of Bcl-2-like protein 10 (Homo sapiens) (Q9HD36 whole entry, looked up): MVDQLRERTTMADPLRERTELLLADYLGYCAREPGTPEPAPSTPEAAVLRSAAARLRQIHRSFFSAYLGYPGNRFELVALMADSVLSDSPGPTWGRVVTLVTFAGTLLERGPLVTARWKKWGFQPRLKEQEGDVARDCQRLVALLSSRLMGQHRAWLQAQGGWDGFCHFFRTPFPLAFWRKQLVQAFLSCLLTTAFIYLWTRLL

SMILES | IC50
Cn1c(NCCO)nc2c(c1=O)C1(CCCCC1)Cc1ccccc1-2 | > 20 µM (inactive)
O=c1c2ccccc2nc2n1C1(CCCC1)Cc1ccccc1-2 | > 20 µM (inactive)
Cc1ccc2c(c1)-c1c(c(=O)n(Cc3ccccc3)c3nncn13)C1(CCCCC1)C2 | 4.92 µM
O=C1CC(c2ccccc2F)c2c(n3ncnc3[nH]c2=O)N1 (stereo not drawn) | > 20 µM (inactive)
c1ccc(OCc2nc3c4c(ncn3n2)-c2ccccc2CC42CCCC2)cc1 | > 20 µM (inactive)
O=c1c2c(nc3n1CCS3)-c1ccccc1CC21CCCCC1 | > 20 µM (inactive)
O=c1c2cnc3nc(-c4ccccc4)nn3c2ccn1CCc1cnc[nH]1 | > 20 µM (inactive)
Cn1c(=S)[nH]c2c(c1=O)C1(CCCCC1)Cc1ccccc1-2 | > 20 µM (inactive)
COc1ccc2c(c1)-c1c(c(=O)n(Cc3ccccc3)c3nncn13)C(C)(C)C2 | > 20 µM (inactive)
Cc1ccc2c(c1)-c1c(c(=O)n(Cc3ccccc3)c3nncn13)C(C)(C)C2 | > 20 µM (inactive)
O=c1c2c(n3cnnc3n1Cc1ccc(Cl)cc1)-c1ccccc1CC21CCCC1 | 3.4 µM
C=C(C)Cn1c(=O)c2c(n3nnnc13)-c1ccccc1CC21CCCC1 | > 20 µM (inactive)
Cc1ccc2c(c1)-c1c(c(=O)n(Cc3ccc(F)cc3)c3nncn13)C1(CCCCC1)C2 | 0.6 µM
COc1ccc(Cn2c(=O)c3c(n4cnnc24)-c2cc(C)ccc2CC3(C)C)cc1 | 8.29 µM
O=c1c2c(n3cnnc3n1Cc1ccccc1)-c1ccccc1CC21CCCCC1 | > 20 µM (inactive)
Cn1c(=O)c2c(n3cnnc13)-c1ccccc1CC21CCCC1 | > 20 µM (inactive)
CC1(C)Cc2ccccc2-c2c1c(=O)n(Cc1ccccc1)c1nnnn21 | > 20 µM (inactive)
O=c1c2c(nc3[nH]ncn13)-c1ccccc1CC21CCCCC1 | > 20 µM (inactive)
O=c1[nH]c(CN2CCCC2)nc2c1C1(CCCC1)Cc1ccccc1-2 | > 20 µM (inactive)
CC1(C)Cc2ccccc2-c2c1c(=O)n(Cc1ccccc1)c1nncn21 | > 20 µM (inactive)
O=c1c2c(-c3ccccc3)n3ncnc3nc2ccn1-c1ccccc1 | > 20 µM (inactive)
COc1ccc2c(c1)-c1c(c(=O)n(Cc3ccc(Cl)cc3)c3nnnn13)C(C)(C)C2 | > 20 µM (inactive)
O=c1c2ccccc2nc2n1C1(CCCCC1)Cc1ccccc1-2 | > 20 µM (inactive)
O=C1CC(c2ccc(F)cc2)CC2=C1C(c1cccc(Cl)c1)n1ncnc1N2 (stereo not drawn) | > 20 µM (inactive)
O=c1c2cnc3ncnn3c2ccn1CCc1cnc[nH]1 | > 20 µM (inactive)
O=c1c2c(n3nnnc3n1Cc1ccccc1)-c1ccccc1CC21CCCCC1 | 4.15 µM
O=c1[nH]c(CN2CCOCC2)nc2c1C1(CCCC1)Cc1ccccc1-2 | > 20 µM (inactive)
Cc1ccc2c(c1)-c1c(c(=O)n(Cc3ccccc3)c3nnnn13)C1(CCCCC1)C2 | 13.6 µM
O=c1c2c(n3nnnc3n1-c1ccccc1)-c1ccccc1CC21CCCC1 | > 20 µM (inactive)
O=c1[nH]c(NCCCO)nc2c1C1(CCCCC1)Cc1ccccc1-2 | > 20 µM (inactive)

Now from value to compound:

IC50 | SMILES
> 20 µM (inactive) | O=c1c2c(n3cnnc3n1C1CCCCC1)-c1ccccc1CC21CCCCC1
> 20 µM (inactive) | COc1ccc2c(c1)-c1c(c(=O)n(Cc3ccc(Cl)cc3)c3nnnn13)C1(CCCC1)C2
> 20 µM (inactive) | O=c1c2c(-c3ccccc3)n3ncnc3nc2ccn1-n1cnnc1
> 20 µM (inactive) | COc1ccc2c(c1)-c1c(c(=O)n(Cc3ccc(F)cc3)c3nnnn13)C(C)(C)C2
> 20 µM (inactive) | C=C(C)Cn1c(=O)c2c(n3cnnc13)-c1ccccc1CC21CCCC1
> 20 µM (inactive) | Cc1ccc2c(c1)-c1c(c(=O)n(Cc3ccc(Cl)cc3)c3nnnn13)C1(CCCCC1)C2
> 20 µM (inactive) | CC1(C)Cc2ccccc2-c2nc3nn[nH]n3c(=O)c21
1.56 µM | O=c1c2c(n3nnnc3n1Cc1ccc(F)cc1)-c1ccccc1CC21CCCC1
4.03 µM | COc1ccc2c(c1)-c1c(c(=O)n(Cc3ccccc3)c3nnnn13)C(C)(C)C2
3.94 µM | COc1ccc(Cn2c(=O)c3c(n4nnnc24)-c2cc(C)ccc2CC3(C)C)cc1
> 20 µM (inactive) | O=c1c2c(n3nnnc3n1Cc1ccccc1)-c1cc(F)ccc1CC21CCCC1
> 20 µM (inactive) | Cc1ccc2c(c1)-c1c(c(=O)n(Cc3ccc(Cl)cc3)c3nncn13)C1(CCCCC1)C2
> 20 µM (inactive) | O=C1CCCC2=C1C(c1cc(Br)ccc1F)n1ncnc1N2 (stereo not drawn)
8.14 µM | Cc1ccc2c(c1)-c1c(c(=O)n(Cc3ccc(F)cc3)c3nnnn13)C1(CCCCC1)C2
5.19 µM | O=c1c2c(n3cnnc3n1Cc1ccccc1)-c1ccccc1CC21CCCC1
> 20 µM (inactive) | CC1(C)CC(n2c(=S)[nH]c3c(c2=O)C2(CCCC2)Cc2ccccc2-3)CCO1 (stereo not drawn)
> 20 µM (inactive) | COc1ccc2c(c1)-c1c(c(=O)n(Cc3ccc(Cl)cc3)c3nncn13)C(C)(C)C2
> 20 µM (inactive) | COc1ccc2c(c1)-c1c(c(=O)n(Cc3ccccc3)c3nnnn13)C1(CCCC1)C2
2.11 µM | O=c1c2c(n3nnnc3n1Cc1ccc(Cl)cc1)-c1ccccc1CC21CCCC1
> 20 µM (inactive) | COc1ccc2c(c1)-c1c(c(=O)n(Cc3ccc(F)cc3)c3nncn13)C(C)(C)C2
> 20 µM (inactive) | COc1ccc2c(c1)-c1c(c(=O)n(Cc3ccccc3)c3nncn13)C1(CCCC1)C2
5.77 µM | Cc1ccc2c(c1)-c1c(c(=O)n(Cc3ccccc3)c3nnnn13)C(C)(C)C2
3.34 µM | O=c1c2c(n3nnnc3n1Cc1ccccc1)-c1ccccc1CC21CCCC1
0.386 µM | COc1ccc(Cn2c(=O)c3c(n4nnnc24)-c2ccccc2CC32CCCC2)cc1
> 20 µM (inactive) | CC1CC(=O)C2=C(C1)Nc1ncnn1C2c1cccnc1 (stereo not drawn)
> 20 µM (inactive) | COc1ccc2c(c1)-c1c(c(=O)n(Cc3ccc(Cl)cc3)c3nncn13)C1(CCCC1)C2
0.775 µM | O=c1c2c(n3nnnc3n1Cc1ccccc1)-c1cc(F)ccc1CC21CCCCC1
> 20 µM (inactive) | O=c1c2c(nc3[nH]ncn13)-c1ccccc1CC21CCCC1
